From ChEMBL document CHEMBL1122688, “Antimycotic azoles. 7. Synthesis and antifungal properties of a series of novel triazol-3-ones” (1984)

Experiments:
[1] = test system: Trichophyton benhamiae; assay: In vitro antifungal activity against Trichophyton mentagrophytes; format: functional, Arthroderma benhamiae
Procedure, shortened: (§1)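 Fungal growth-inhibition screen (Godefroi method) against dermatophytes, yeasts, moulds and other fungi. The value is the lowest concentration (µg/mL) giving total inhibition of growth, tested up to 100 µg/mL.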

[2] = In vitro antifungal activity against Mucor sp; format: functional; procedure, shortened: as §1
[3] = test system: Saprolegnia; assay: In vitro antifungal activity against Saprolegnia sp; format: functional; procedure, shortened: as §1
[4] = In vivo activity against vaginal candidoses in rats, measured as the ratio of animals cured/animals infected (C/I) at dose 2.5 mg/kg; C/I = 1/2; format: functional
[5] = test system: Candida albicans; assay: In vitro antifungal activity against Candida albicans; format: functional; procedure, shortened: as §1
[6] = test system: Phialophora verrucosa; assay: In vitro antifungal activity against Phialophora verrucosa; format: functional; procedure, shortened: as §1
[7] = test system: Sporothrix schenckii; assay: In vitro antifungal activity against Sporothrix schenck ii; format: functional; procedure, shortened: as §1
[8] = In vivo activity against microsporosis guinea pig, measured as the ratio of animals cured/animals infected (C/I) at dose 10 mg/kg; C/I = 1/4; format: functional
[9] = test system: Aspergillus fumigatus; assay: In vitro antifungal activity against Aspergillus fumigatus; format: functional; procedure, shortened: as §1
[10] = test system: Candida tropicalis; assay: In vitro antifungal activity against Candida tropicalis; format: functional; procedure, shortened: as §1
[11] = test system: Microsporum canis; assay: In vitro antifungal activity against Microsporum canis; format: functional; procedure, shortened: as §1
[12] = test system: Trichophyton rubrum; assay: In vitro antifungal activity against Trichophyton rubrum; format: functional; procedure, shortened: as §1
[13] = test system: Cryptococcus neoformans; assay: In vitro antifungal activity against Cryptococcus neoformans; format: functional; procedure, shortened: as §1
[14] = test system: Rattus norvegicus; assay: In vivo activity against vaginal candidoses in rats, measured as the ratio of animals cured/animals infected (C/I) at dose 1.25 mg/kg; C/I = 5/6; format: functional
[15] = In vivo activity against microsporosis guinea pig, measured as the ratio of animals cured/animals infected (C/I) at dose 2.5 mg/kg; C/I = 0/2; format: functional
[16] = In vivo activity against vaginal candidoses in rats, measured as the ratio of animals cured/animals infected (C/I) at dose 2.5 mg/kg; C/I = 4/6; format: functional
[17] = In vivo activity against vaginal candidoses in rats, measured as the ratio of animals cured/animals infected (C/I) at dose 10 mg/kg; C/I = 2/2; format: functional
[18] = In vivo activity against vaginal candidoses in rats, measured as the ratio of animals cured/animals infected (C/I) at dose 0.63 mg/kg; C/I = 4/8; format: functional
[19] = In vivo activity against microsporosis guinea pig, measured as the ratio of animals cured/animals infected (C/I) at dose 1.25 mg/kg; C/I = 0/2; format: functional
[20] = In vivo activity against microsporosis guinea pig, measured as the ratio of animals cured/animals infected (C/I) at dose 10 mg/kg; C/I = 1/8; format: functional
[21] = In vivo activity against microsporosis guinea pig, measured as the ratio of animals cured/animals infected (C/I) at dose 20 mg/kg; 0/2; format: functional
[22] = In vivo activity against vaginal candidoses in rats, measured as the ratio of animals cured/animals infected (C/I) at dose 2.5 mg/kg; 0/2; format: functional
[23] = In vivo activity against vaginal candidoses in rats, measured as the ratio of animals cured/animals infected (C/I) at dose 10 mg/kg; 1/2; format: functional
[24] = In vivo activity against vaginal candidoses in rats, measured as the ratio of animals cured/animals infected (C/I) at dose 2.5 mg/kg; C/I = 2/4; format: functional
[25] = In vivo activity against microsporosis guinea pig, measured as the ratio of animals cured/animals infected (C/I) at dose 10 mg/kg; C/I = 2/2; format: functional
[26] = In vivo activity against vaginal candidoses in rats, measured as the ratio of animals cured/animals infected (C/I) at dose 2.5 mg/kg; C/I = 9/10; format: functional
[27] = In vivo activity against vaginal candidoses in rats, measured as the ratio of animals cured/animals infected (C/I) at dose 1.25 mg/kg; C/I = 1/4; format: functional
[28] = In vivo activity against microsporosis guinea pig, measured as the ratio of animals cured/animals infected (C/I) at dose 10 mg/kg; C/I = 0/4; format: functional
[29] = In vivo activity against vaginal candidoses in rats, measured as the ratio of animals cured/animals infected (C/I) at dose 0.63 mg/kg; C/I = 1/6; format: functional
[30] = In vivo activity against vaginal candidoses in rats, measured as the ratio of animals cured/animals infected (C/I) at dose 2.5 mg/kg; C/I = 2/2; format: functional
[31] = In vivo activity against vaginal candidoses in rats, measured as the ratio of animals cured/animals infected (C/I) at dose 0.63 mg/kg; C/I = 0/2; format: functional
[32] = In vivo activity against vaginal candidoses in rats, measured as the ratio of animals cured/animals infected (C/I) at dose 2.5 mg/kg; C/I = 4/8; format: functional
[33] = In vivo activity against microsporosis guinea pig, measured as the ratio of animals cured/animals infected (C/I) at dose 2.5 mg/kg; C/I = 0/6; format: functional
[34] = In vivo activity against vaginal candidoses in rats, measured as the ratio of animals cured/animals infected (C/I) at dose 1.25 mg/kg; C/I = 1/6; format: functional
[35] = In vivo activity against vaginal candidoses in rats, measured as the ratio of animals cured/animals infected (C/I) at dose 0.63 mg/kg; C/I = 0/4; format: functional
[36] = In vivo activity against microsporosis guinea pig, measured as the ratio of animals cured/animals infected (C/I) at dose 10 mg/kg; C/I = 4/6; format: functional
[37] = In vivo activity against vaginal candidoses in rats, measured as the ratio of animals cured/animals infected (C/I) at dose 2.5 mg/kg; C/I = 1/4; format: functional
[38] = In vivo activity against microsporosis guinea pig, measured as the ratio of animals cured/animals infected (C/I) at dose 10 mg/kg; 2/2; format: functional
[39] = In vivo activity against microsporosis guinea pig, measured as the ratio of animals cured/animals infected (C/I) at dose 1.25 mg/kg; 0/4; format: functional
[40] = In vivo activity against microsporosis guinea pig, measured as the ratio of animals cured/animals infected (C/I) at dose 2.5 mg/kg; 4/6; format: functional
[41] = In vivo activity against vaginal candidoses in rats, measured as the ratio of animals cured/animals infected (C/I) at dose 2.5 mg/kg; 3/6; format: functional
[42] = In vivo activity against vaginal candidoses in rats, measured as the ratio of animals cured/animals infected (C/I) at dose 1.25 mg/kg; 1/2; format: functional
[43] = In vivo activity against vaginal candidoses in rats, measured as the ratio of animals cured/animals infected (C/I) at dose 0.63 mg/kg; 1/6; format: functional

Row | SMILES | Inhibition [1] | Inhibition [2] | Inhibition [3] | Inhibition [5] | Inhibition [6] | Inhibition [7] | Inhibition [9] | Inhibition [10] | Inhibition [11] | Inhibition [12] | Inhibition [13] | C/I ratio [15] | also measured
1 | CCCn1nc(CC)n(-c2ccc(N3CCN(c4ccc(OC[C@@H]5COC(Cn6ccnc6)(c6ccc(Cl)cc6Cl)O5)cc4)CC3)cc2)c1=O (stereo partly specified) | 10 µg/mL | >100 µg/mL | >100 µg/mL | 100 µg/mL | >100 µg/mL | >100 µg/mL | >100 µg/mL | 10 µg/mL | >100 µg/mL | 100 µg/mL | >100 µg/mL |  | C/I ratio [4]: 1; C/I ratio [8]: 1
2 | Cn1ncn(-c2ccc(N3CCN(c4ccc(OC[C@@H]5COC(Cn6cncn6)(c6ccc(Cl)cc6Cl)O5)cc4)CC3)cc2)c1=O (stereo partly specified) | 1 µg/mL | >100 µg/mL | >100 µg/mL | 100 µg/mL | 100 µg/mL | >100 µg/mL | >100 µg/mL | 10 µg/mL | >100 µg/mL | 10 µg/mL | 100 µg/mL | 0 | C/I ratio [14]: 5; C/I ratio [16]: 4; C/I ratio [17]: 1; C/I ratio [18]: 0.5; C/I ratio [19]: 0; C/I ratio [20]: 1
3 | CC(=O)N1CCN(c2ccc(OC[C@@H]3COC(Cn4cncn4)(c4ccc(Cl)cc4Cl)O3)cc2)CC1 (stereo partly specified) |  |  |  |  |  |  |  |  | 100 µg/mL |  |  |  | C/I ratio [21]: 0; C/I ratio [22]: 0; C/I ratio [23]: 1
4 | Cc1nn(CC(C)C)c(=O)n1-c1ccc(N2CCN(c3ccc(OC[C@@H]4COC(Cn5ccnc5)(c5ccc(Cl)cc5Cl)O4)cc3)CC2)cc1 (stereo partly specified) | 100 µg/mL | >100 µg/mL | >100 µg/mL | >100 µg/mL | >100 µg/mL | >100 µg/mL | >100 µg/mL | 100 µg/mL | >100 µg/mL | 100 µg/mL | 100 µg/mL | 0 | C/I ratio [24]: 0.5; C/I ratio [25]: 2
5 | CCn1nc(C)n(-c2ccc(N3CCN(c4ccc(OC[C@@H]5COC(Cn6cncn6)(c6ccc(Cl)cc6Cl)O5)cc4)CC3)cc2)c1=O (stereo partly specified) | >100 µg/mL | >100 µg/mL | >100 µg/mL | >100 µg/mL | >100 µg/mL | >100 µg/mL | >100 µg/mL | >100 µg/mL | >100 µg/mL | >100 µg/mL | >100 µg/mL |  | C/I ratio [26]: 9; C/I ratio [27]: 1; C/I ratio [28]: 0; C/I ratio [29]: 1
6 | CCC(C)n1nc(C)n(-c2ccc(N3CCN(c4ccc(OC[C@@H]5COC(Cn6cncn6)(c6ccc(Cl)cc6Cl)O5)cc4)CC3)cc2)c1=O (stereo partly specified) | 100 µg/mL | >100 µg/mL | >100 µg/mL | 10 µg/mL | >100 µg/mL | >100 µg/mL | >100 µg/mL | >100 µg/mL | >100 µg/mL | >100 µg/mL | >100 µg/mL | 0 | C/I ratio [30]: 1; C/I ratio [25]: 2; C/I ratio [31]: 0
7 | CCCCn1nc(C)n(-c2ccc(N3CCN(c4ccc(OC[C@@H]5COC(Cn6ccnc6)(c6ccc(Cl)cc6Cl)O5)cc4)CC3)cc2)c1=O (stereo partly specified) | 10 µg/mL | >100 µg/mL | >100 µg/mL | 100 µg/mL | >100 µg/mL | >100 µg/mL | >100 µg/mL | 1 µg/mL | >100 µg/mL | 10 µg/mL | 100 µg/mL |  | C/I ratio [32]: 0.5; C/I ratio [33]: 0; C/I ratio [34]: 1; C/I ratio [35]: 0; C/I ratio [36]: 0.667; C/I ratio [19]: 0
8 | CCCn1nc(C)n(-c2ccc(N3CCN(c4ccc(OC[C@@H]5COC(Cn6cncn6)(c6ccc(Cl)cc6Cl)O5)cc4)CC3)cc2)c1=O (stereo partly specified) | 1 µg/mL | >100 µg/mL | >100 µg/mL | 100 µg/mL | >100 µg/mL | >100 µg/mL | >100 µg/mL | 100 µg/mL | >100 µg/mL | >100 µg/mL | 100 µg/mL |  | C/I ratio [37]: 1; C/I ratio [31]: 0
9 | C=CCn1ncn(-c2ccc(N3CCN(c4ccc(OC[C@@H]5COC(Cn6cncn6)(c6ccc(Cl)cc6Cl)O5)cc4)CC3)cc2)c1=O (stereo partly specified) |  |  |  |  |  |  |  |  |  |  |  |  | C/I ratio [38]: 2; C/I ratio [39]: 0; C/I ratio [40]: 0.667; C/I ratio [41]: 0.5; C/I ratio [42]: 1; C/I ratio [43]: 1; Lowest level of total inhibition [11]: > 100 µg/mL
